Measurements from paper PMC7318068 (ACS Central Science, 2020).

What was measured:
MDA-MB-468 cells [1] = test: Cell viability assay for combinatorial effect of AZ-82 and MK-FNE or MK-2206; format: cell-based; conditions: 72 hours
Halo-Akt3(C119S) = Halo-Akt3(C119S) (Homo sapiens, UniProt Q9Y243, C119S); format: cell-based; conditions: 5 μM, 48 h, then withdrawal
Outline: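 HEK293T cells co-expressing the AktAR ratiometric-FRET reporter and Halo-Akt3(C119S) were exposed to test compound (5 μM) or DMSO for 24–48 h. They were then rinsed twice and recovered in drug-free media for 24 h. Akt kinase activity was imaged live by confocal ratiometric FRET with 458 nm argon-laser excitation at set times.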

Akt1, Akt2, Akt3 = conditions: cited from earlier work
MDA-MB-468 xenografts = test: Drug efficacy test in MDA-MB-468 xenograft mouse model; format: in vivo, athymic nude mice; conditions: 200 mg/kg PO twice weekly
Outline: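 Polyclonal MDA-MB-468 cells were injected into both flanks of female nude mice. From day 7, test compound (200 mg/kg) or vehicle DMSO was given by oral gavage twice weekly, 5 mice per group. Tumor volume was normalized to time zero and plotted against time. Growth rate was the linear-regression slope; groups were compared by two-tailed unpaired t-test.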

[2] = test system: Akt3(T305)-phosphorylation; test: Halo-Akt3 phospho-T305 levels by western blot and ELISA; format: cell-based; conditions: saturating doses
Halo-Akt3(wt) = Halo-Akt3(wt) (Homo sapiens, UniProt Q9Y243); format: cell-based; conditions: 5 μM
Chain of Halo-Akt3(wt) (Q9Y243 whole entry): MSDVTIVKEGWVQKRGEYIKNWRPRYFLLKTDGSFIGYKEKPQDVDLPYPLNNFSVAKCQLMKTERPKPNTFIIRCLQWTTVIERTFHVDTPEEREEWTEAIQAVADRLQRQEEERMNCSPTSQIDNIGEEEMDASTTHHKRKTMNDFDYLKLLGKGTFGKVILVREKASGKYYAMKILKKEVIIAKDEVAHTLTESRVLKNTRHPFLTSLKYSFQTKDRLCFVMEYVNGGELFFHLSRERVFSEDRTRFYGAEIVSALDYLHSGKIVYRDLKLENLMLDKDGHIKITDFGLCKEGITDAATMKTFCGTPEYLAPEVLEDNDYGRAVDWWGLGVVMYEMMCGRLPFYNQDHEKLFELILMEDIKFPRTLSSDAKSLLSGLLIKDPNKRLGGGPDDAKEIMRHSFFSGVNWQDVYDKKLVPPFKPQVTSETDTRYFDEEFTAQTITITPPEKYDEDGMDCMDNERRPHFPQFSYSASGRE

[3] = test system: T47D and T47D MK-2206-resistant cells; test: Cell viability of T47D; format: cell-based; conditions: 72 h
MDA-MB-468 cells [4] = test: Drug effect persistence assay; format: cell-based; conditions: EC60 concentration 48 h, then 24 h recovery

Chain of Halo-Akt3(C119S) (Q9Y243 whole entry C119S): as the sequence (Q9Y243 whole entry) above, with C119S counted along it

For `CCCc1cc(C(=O)N[C@H](Cc2ccc(-c3cccc(OC(F)(F)F)c3)nc2)C(=O)N[C@@H]2CCNC2)sc1C` [AZ82], the “effect on proliferation inhibition by MK-FNE or MK-2206” value (MDA-MB-468 cells [1]) was “selectively promoted resistance to MK-FNE, but not MK-2206”.

In the case of `NC1(c2ccc(-c3nc4ccn5c(=O)[nH]nc5c4cc3-c3ccccc3)cc2)CCC1` [MK-2206], the “Akt3(C119S) activity after 24 h withdrawal in drug-free media” value (Halo-Akt3(C119S)) is listed as “recovery to normal activity levels”, the “higher affinity for Akt1 than Akt3” value (Akt1, Akt2, Akt3) is listed as roughly 100 fold and the “preference of Akt2 over Akt3 for binding” value (Akt1, Akt2, Akt3) is listed as “around 10 fold”. For the same compound, the tumor-growth suppression overall (MDA-MB-468 xenografts; vs DMSO) was 14%, the “slope (m) of fold change in tumor size vs day, linear regression” value (MDA-MB-468 xenografts; DMSO 0.0638 ± 0.0032) was 0.0547 ± 0.0018 and the blood glucose levels (MDA-MB-468 xenografts; Day 21, 4 days after termination of dosing) was “elevated relative to MK-FNE-treated mice”. The “Akt3(T305)-phosphorylation” value [2] was “fully suppressed”, the “ratiometric-FRET signal (Akt activity) under treatment” value (Halo-Akt3(wt); 24 h, vs DMSO) was “suppressed the ratiometric-FRET signal” and the “Akt3(wt) activity after 24 h withdrawal in drug-free media” value (Halo-Akt3(wt); 48 h, then withdrawal) was “kinase activity was restored”. For the same compound, the “Fold increase in resistance = EC50(MK-res)/EC50(wt)” value [3] was 5 fold and the “regrowth after compound withdrawal” value (MDA-MB-468 cells [4]) was “statistically significant regrowth was observed”.
